Results published in ChEMBL document CHEMBL4373680, “Small antibacterial molecules highly active against drug-resistant Staphylococcus aureus” (Medchemcomm, 2019).
≈ marks a conversion by molar mass, not a printed value. Calls of active or inactive are those of the source. The calls are words filed in the database; no cut-off is given here.

Columns and labels:
Acinetobacter baumannii = experiment: Antibacterial activity against Acinetobacter baumannii MTCC 1425 after 24 hrs by tecan plate reader analysis; format: functional
Procedure, shortened: (§1)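 Broth microdilution MIC. Glycerol stocks grown on MacConkey agar 24 h at 37 °C, then a single colony in nutrient broth 6 h to mid-log (~10⁸ CFU/mL). Cells diluted to 10⁵ CFU/mL in Mueller Hinton broth and added to two-fold compound dilutions. Incubated 24 h at 37 °C, OD600 read. Triplicate wells, experiment run twice.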

Escherichia coli = experiment: Antibacterial activity against Escherichia coli MTCC 443 after 24 hrs by tecan plate reader analysis; format: functional; procedure, shortened: as §1
Klebsiella pneumoniae = experiment: Antibacterial activity against Klebsiella pneumoniae ATCC 700603 after 24 hrs by tecan plate reader analysis; format: functional; procedure, shortened: as §1
Pseudomonas aeruginosa = experiment: Antibacterial activity against Pseudomonas aeruginosa MTCC 424 after 24 hrs by tecan plate reader analysis; format: functional; procedure, shortened: as §1
Staphylococcus aureus [1] = experiment: Antibacterial activity against methicillin-resistant Staphylococcus aureus ATCC 33591 after 24 hrs by tecan plate reader analysis; format: functional; details: ATCC 33591, 24 h
Procedure, shortened: (§2)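 Colony grown 24 h on NB agar at 37 °C, then 6 h in nutrient broth to mid-log (10⁸ CFU/mL by drop plating), diluted to 10⁵ CFU/mL in Mueller Hinton broth; added 9:1 to two-fold serial compound dilutions in MHB. Incubated 24 h, 37 °C; OD600 read. Triplicate per concentration, experiment run twice; MIC taken from the range of triplicate OD values.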

[2] = Hemolytic activity in human erythrocytes after 1 hr; format: ADME, cell-based, Erythrocyte
Procedure, shortened: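 Heparinized donor blood. Erythrocytes washed three times in PBS and resuspended to 5 vol%, then mixed 3:1 with compound serially diluted in water. Incubated 1 h at 37 °C and centrifuged. Supernatant A540 read; % hemolysis relative to water and 0.1 vol% Triton-X controls.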

Staphylococcus aureus [3] = experiment: Antibiofilm activity against Staphylococcus aureus R3545 assessed as reduction in biofilm biomass at 32 ug/ml incubated for 24 hrs followed by plating on agar plate for 24 hrs by crystal violet staining assay relative to control; format: functional; details: R3545, 24 h
Procedure, shortened: (§3)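 Biofilms grown 24 h static at 37 °C on coverslips (10⁵ CFU/mL in nutrient broth, 1% glucose, 1% NaCl) and treated 24 h, then PBS-washed, air-dried 10–15 min, stained with 0.1% w/v crystal violet 5–10 min, washed, dye recovered in 95% ethanol; OD 522 nm read. Run twice, mean with standard deviation.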

Staphylococcus aureus [4] = experiment: Bactericidal activity against metabolically inactive stationary phase methicillin-resistant Staphylococcus aureus R3545 assessed as reduction in bacterial colony formation at 32 ug/ml incubated for 6 hrs followed by plating on agar plate for 24 hrs by visual counting analysis; format: functional, organism-based
Staphylococcus aureus [5] = experiment: Antibiofilm activity against Staphylococcus aureus ATCC 33591 assessed as reduction in biofilm biomass at 32 ug/ml incubated for 24 hrs followed by plating on agar plate for 24 hrs by crystal violet staining assay relative to control; format: functional; details: ATCC 33591, 24 h; procedure, shortened: as §3
Staphylococcus aureus [6] = experiment: Bactericidal activity against metabolically inactive stationary phase methicillin-resistant Staphylococcus aureus ATCC 33591 assessed as reduction in bacterial colony formation at 32 ug/ml incubated for 6 hrs followed by plating on agar plate for 24 hrs by visual counting analysis; format: functional, organism-based
Staphylococcus aureus [7] = experiment: Antibacterial activity against vancomycin-resistant Staphylococcus aureus clinical isolate 4 after 24 hrs by tecan plate reader analysis; format: functional; details: clinical isolate 4, 24 h; procedure, shortened: as §2
Staphylococcus aureus [8] = experiment: Antibacterial activity against vancomycin-resistant Staphylococcus aureus clinical isolate 1 after 24 hrs by tecan plate reader analysis; format: functional; details: clinical isolate 1, 24 h; procedure, shortened: as §2
Staphylococcus aureus [9] = experiment: Antibacterial activity against methicillin-resistant Staphylococcus aureus R3889 clinical isolate after 24 hrs by tecan plate reader analysis; format: functional; details: R3889, 24 h; procedure, shortened: as §2
Staphylococcus aureus [10] = experiment: Antibacterial activity against methicillin-resistant Staphylococcus aureus R3890 clinical isolate after 24 hrs by tecan plate reader analysis; format: functional; details: R3890, 24 h; procedure, shortened: as §2
Staphylococcus aureus [11] = experiment: Antibacterial activity against methicillin-resistant Staphylococcus aureus R3545 clinical isolate after 24 hrs by tecan plate reader analysis; format: functional; details: R3545, 24 h; procedure, shortened: as §2
[12] = Selectivity index, ratio of HC50 for human erythrocytes to MIC for Escherichia coli MTCC 443; format: toxicity; details: read-out: Selectivity Index
[13] = Klebsiella pneumoniae, 700603, 24 h

Row | Molecule | MIC (Acinetobacter baumannii; MTCC 1425, 24 h) [µg/mL] | MIC (Escherichia coli; MTCC 443, 24 h) [µg/mL] | MIC (Staphylococcus aureus [1]) [µg/mL] | MIC (Klebsiella pneumoniae; [13]) [µg/mL] | HC50 at 1 h [2] [µg/mL] | MIC (Pseudomonas aeruginosa; MTCC 424, 24 h) [µg/mL] | other results
1 | COLISTIN | – | – | – | – | – | – | MIC (Acinetobacter baumannii): 0.5 µg/mL; MIC (Escherichia coli): 1 µg/mL; MIC (Klebsiella pneumoniae): 1 µg/mL; MIC (Pseudomonas aeruginosa): 1 µg/mL
2 | CCCCCCCCCCCCNC(=O)C[N+](C)(CCO)CCCCCCCCCCCC[N+](C)(CCO)CC(=O)NCCCCCCCCCCCC.[Br-].[Br-] (centres undefined) | 32 | 32 | 2 to 4 | 128 to 256 | 22 | 64 | –
3 | CCCCCCCCNC(=O)C[N+](C)(CCO)CCC[N+](C)(CCO)CC(=O)NCCCCCCCC.[Br-].[Br-] (centres undefined) | 32 | 16 | 2 | 32 | 178 | 8 | –
4 | CCCCCCCCCCNC(=O)C[N+](C)(CCO)CCCCCCCCCCCC[N+](C)(CCO)CC(=O)NCCCCCCCCCC.[Br-].[Br-] (centres undefined) | 2 | 4 | 2 | 16 | 16 | 32 | –
5 | CCCCCCCCNC(=O)C[N+](C)(CCO)CCCCCCCC[N+](C)(CCO)CC(=O)NCCCCCCCC.[Br-].[Br-] (centres undefined) | 8 | 1 to 2 | 0.5 to 1 | 8 | 61 | 16 | –
6 | CN[C@H](CC(C)C)C(=O)N[C@H]1C(=O)N[C@@H](CC(N)=O)C(=O)N[C@H]2C(=O)N[C@H]3C(=O)N[C@H](C(=O)N[C@H](C(=O)O)c4cc(O)cc(O)c4-c4cc3ccc4O)[C@H](O)c3ccc(c(Cl)c3)Oc3cc2cc(c3O[C@@H]2O[C@H](CO)[C@@H](O)[C@H](O)[C@H]2O[C@H]2C[C@](C)(N)[C@H](O)[C@H](C)O2)Oc2ccc(cc2Cl)[C@H]1O [VANCOMYCIN] | – | – | 0.5 to 1 (≈ 0.345 to 0.69 µM) | – | – | – | inhibition at 32 µg/mL (Staphylococcus aureus [3]): 10%; Activity (Staphylococcus aureus [4]): inactive; inhibition at 32 µg/mL (Staphylococcus aureus [5]): 10%; Activity (Staphylococcus aureus [6]): inactive; MIC (Staphylococcus aureus [7]): 512 µg/mL (≈ 353 µM); MIC (Staphylococcus aureus [8]): 512 µg/mL (≈ 353 µM)
7 | CCCCCCNC(=O)C[N+](C)(CCO)CCCCCCCC[N+](C)(CCO)CC(=O)NCCCCCC.O=C([O-])C(F)(F)F.O=C([O-])C(F)(F)F (centres undefined) | > 256 | 256 | 128 | > 256 | > 1020 | > 256 | –
8 | CCCCCCCCNC(=O)C[N+](C)(CCO)CCCCCCCCCC[N+](C)(CCO)CC(=O)NCCCCCCCC.[Br-].[Br-] (centres undefined) | 4 | 0.5 | 0.25 to 0.5 | 4 | 28 | 4 | –
9 | CCCCCCCCCCCCNC(=O)C[N+](C)(CCO)CCCCCCCCCC[N+](C)(CCO)CC(=O)NCCCCCCCCCCCC.[Br-].[Br-] (centres undefined) | 8 | 32 | 4 | 64 to 128 | 32 | 64 to 128 | –
10 | CCCCCCNC(=O)C[N+](C)(CCO)CCC[N+](C)(CCO)CC(=O)NCCCCCC.O=C([O-])C(F)(F)F.O=C([O-])C(F)(F)F (centres undefined) | > 256 | > 256 | 256 | > 256 | > 1020 | > 256 | –
11 | CCCCCCCCCCCCNC(=O)C[N+](C)(CCO)CCC[N+](C)(CCO)CC(=O)NCCCCCCCCCCCC.[Br-].[Br-] (centres undefined) | 8 | 16 | 2 | 128 to 256 | 37 | 64 to 128 | –
12 | CCCCCCCCCCCCNC(=O)C[N+](C)(CCO)CCCCCC[N+](C)(CCO)CC(=O)NCCCCCCCCCCCC.[Br-].[Br-] (centres undefined) | 4 | 8 | 1 to 2 | 128 | 31 | 128 to 256 | –
13 | CCCCCCCCCCNC(=O)C[N+](C)(CCO)CCCCCCCC[N+](C)(CCO)CC(=O)NCCCCCCCCCC.[Br-].[Br-] (centres undefined) | 1 | 1 | 0.5 | 2 | 25 | 4 | –
14 | CCCCCCCCNC(=O)C[N+](C)(CCO)CCCCCCCCCCCC[N+](C)(CCO)CC(=O)NCCCCCCCC.[Br-].[Br-] (centres undefined) | 2 | 0.5 to 1 | 0.25 | 2 | 12 | 4 | –
15 | CCCCCCCCCCNC(=O)C[N+](C)(CCO)CCC[N+](C)(CCO)CC(=O)NCCCCCCCCCC.[Br-].[Br-] (centres undefined) | 2 | 1 | 1 | 4 | 34 | 2 | –
16 | CCCCCCCCCCNC(=O)C[N+](C)(CCO)CCCCCC[N+](C)(CCO)CC(=O)NCCCCCCCCCC.[Br-].[Br-] (centres undefined) | 2 | 1 | 0.5 | 2 to 4 | 31 | 4 | –
17 | COc1cccc(OC)c1C(=O)N[C@@H]1C(=O)N2[C@@H]1SC(C)(C)[C@@H]2C(=O)O [METHICILLIN] | – | – | > 32 | – | – | – | MIC (Staphylococcus aureus [9]): 16 to 32 µg/mL (≈ 42.1 to 84.1 µM); MIC (Staphylococcus aureus [10]): > 32 µg/mL; MIC (Staphylococcus aureus [11]): 16 to 32 µg/mL (≈ 42.1 to 84.1 µM)
18 | CCCCCCNC(=O)C[N+](C)(CCO)CCCCCCCCCC[N+](C)(CCO)CC(=O)NCCCCCC.O=C([O-])C(F)(F)F.O=C([O-])C(F)(F)F (centres undefined) | 256 | 8 | 8 | > 256 | > 1020 | 256 | selectivity ratio [12]: 125
19 | CCCCCCNC(=O)C[N+](C)(CCO)CCCCCC[N+](C)(CCO)CC(=O)NCCCCCC.O=C([O-])C(F)(F)F.O=C([O-])C(F)(F)F (centres undefined) | > 256 | > 256 | 256 | > 256 | > 1020 | > 256 | –
20 | CCCCCCCCCCNC(=O)C[N+](C)(CCO)CCCCCCCCCC[N+](C)(CCO)CC(=O)NCCCCCCCCCC.[Br-].[Br-] (centres undefined) | 1 | 2 | 0.5 | 4 | 18 | 8 | –
21 | CCCCCCCCCCCCNC(=O)C[N+](C)(CCO)CCCCCCCC[N+](C)(CCO)CC(=O)NCCCCCCCCCCCC.[Br-].[Br-] (centres undefined) | 4 | 32 | 2 | 64 | 29 | 64 to 128 | –
